Experiment [1] concerns Trypanosoma cruzi. Briefly: Antitrypanosomal activity against Trypanosoma cruzi amastigotes. It is filed as functional, organism-based. As to conditions: Trypanosoma cruzi.
In experiment [2] the test system is L6. Kind of experiment: In vitro cytotoxicity against L6 cells. In kind it is functional, cell-based, Rattus norvegicus. As to conditions: Rattus norvegicus, L6.
In experiment [3] the test system is Trypanosoma cruzi. Briefly: Antitrypanosomal activity against Trypanosoma cruzi epimastigotes. In kind it is functional, organism-based. The settings on record: Trypanosoma cruzi.
The test system of experiment [4] is Trypanosoma cruzi. Briefly: Index of selectivity was determined in Trypanosoma cruzi. In kind it is functional. In a few lines:
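Ratio of IC50 on L6 cells to IC50 on intracellular amastigote proliferation of T. cruzi.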

The subject of experiment [5] is Trypanosoma cruzi. Kind of experiment: Antitrypanosomal activity against (Trypanosoma cruzi) trypomastigotes (concentration of compound tested on trypomastigote motility). It is filed as functional, organism-based. The settings on record: Trypanosoma cruzi. In a few lines: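 Tulahuen LacZ clone 4 trypomastigotes harvested from infected murine L6 muscle cell cultures; 2-fold drug dilutions from 200 to 1.5 µM, 48 h; motility scored by microscopy; value is concentration with no detectable motility effect, mean of 2 independent experiments.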

The nature of experiment [6]: In vitro cell survival assay on cancer KB cell lines. In kind it is functional, cell-based, Homo sapiens. Summed up: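 KB oral epidermoid carcinoma cells in MEM with 10% FCS, 25 000 cells/well; serial dilutions (DMSO or water) added at plating; 3 days at 37 °C, 5% CO2; viability by neutral red uptake 8-16 h, SDS lysis, absorbance 540 nm.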
The subject of experiment [7] is Plasmodium falciparum. Kind of experiment: Antiplasmodial activity against chloroquine-resistant Plasmodium falciparum K1. It is filed as functional, organism-based. The settings on record: Plasmodium falciparum. Summed up: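 K1 strain kept in continuous culture on human erythrocytes. Asynchronous cultures (1% parasitemia, 1% final hematocrit) exposed to serial dilutions of drug (DMSO stocks; final DMSO ≤0.2%) for 24 h at 37 °C. 0.5 µCi [3H]hypoxanthine per well was then added for a further 24 h. Inhibition is incorporation versus untreated controls on the same plate. IC50 taken from concentration-response curves, mean ± SD of several independent experiments.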

Experiment [8] relates to Plasmodium falciparum. Kind of experiment: Selectivity index against Plasmodium falciparum. In kind it is functional.
Experiment [9] in a line: In vitro cytotoxicity against L6 cells.

Counter-ions that a name gives are not always drawn.

As for `CC(C)c1c2ccccc2[n+](C)c2c1[nH]c1ccccc12.O=S(=O)([O-])C(F)(F)F`, the IC50 (commonly the concentration at which inhibition is half-maximal) in [1] was determined as 3.3 µM; in experiment [2], 15.1 µM; in experiment [3], 0.73 µM; in experiment [5], 12.5 µM; in experiment [6] (kb), 6.4 µM; in experiment [7], 1.3 µM. Also, the IS in experiment [4] is given as 4.6; in experiment [8], 12.6.

For `c1ccc(-c2c3nc4ccccc4c-3[nH]c3ccccc23)cc1`, the IC50 in experiment [6] (Homo sapiens, KB) is over 100 µM.

As for `CC(C)c1c2nc3ccccc3c-2[nH]c2ccccc12`, the midpoint of inhibition in [6] (Homo sapiens, KB), the IC50, lay at 57 µM.

As for `Cc1c2ccccc2[n+](C)c2c1[nH]c1ccccc12`, the IC50 in experiment [6] (Homo sapiens, KB) was 0.42 µM.

As to `CCc1c2nc3ccccc3c-2n(C)c2ccccc12`, the IC50 in experiment [1] amounted to 0.18 µM; in experiment [2], 5.9 µM; in experiment [3], 3.2 µM; in [5], 6.25 µM; in experiment [6] (Homo sapiens, KB), 0.7 µM; in experiment [7], 1.1 µM. The IS in experiment [4] came to 33; in experiment [8], 5.5.

Regarding `CC(C)c1c2ccccc2[n+](C)c2c1[nH]c1ccccc12`, 9.25 µM corresponded to half-maximal inhibition in experiment [6] (Homo sapiens, KB) (IC50).

Turning to `Cc1c2nc3ccccc3c-2[nH]c2ccccc12`, the IC50 in experiment [1] amounted to 4.7 µM; in experiment [2] it was 18.9 µM; in experiment [3] it was 3.9 µM; in [5], 25 µM; in experiment [6] (Homo sapiens, KB), 40 µM; in experiment [7] it was 74.6 µM. Moreover, the values for the IS in [4] and in experiment [8] were 4 and 0.25, respectively.

In experiment [6] (Homo sapiens, KB), `CCc1c2ccccc2[n+](C)c2c1[nH]c1ccccc12` registered an IC50 of 1.5 µM.

In experiment [6] (kb), `C[n+]1c2ccccc2cc2[n-]c3ccccc3c21` [CRYPTOLEPINE HYDROCHLORIDE] came in with an IC50 of 1.75 µM.

For `CC(C)c1c2nc3ccccc3c-2n(C)c2ccccc12`, the IC50 in experiment [2] was 23.8 µM; in [6] (Homo sapiens, KB), 6.5 µM; in experiment [7], 2.2 µM. This compound gave an IS in experiment [8] of 10.6.

`Cc1c2nc3ccccc3c-2n(C)c2ccccc12`: the IC50 in experiment [2] stood at 3.7 µM; in experiment [6] (Homo sapiens, KB), 0.53 µM; in experiment [7], 0.101 µM. In [8], the IS is recorded as 41.9.

For `Cc1c2ccccc2[n+](C)c2c1[nH]c1ccccc12.O=S(=O)([O-])C(F)(F)F`, the IC50 in experiment [1] is 0.074 µM; in [2], 1.4 µM; in experiment [3], 0.3 µM; in experiment [5] it was 12.5 µM; in [6] (kb), 0.57 µM; in [7], 0.062 µM. The IS in experiment [4] is 18.9; in experiment [8], 22.5.

`c1ccc2nc3c(cc2c1)[nH]c1ccccc13` [QUINDOLINE]: the IC50 was determined as 14.2 µM in experiment [1]; 48.6 µM in experiment [2]; 8.7 µM in experiment [3]; 50 µM in [5]; 45 µM in experiment [6] (Homo sapiens, KB); 36.2 µM in experiment [7]. For the same compound, the IS is listed as 3.4 in experiment [4] and 1.3 in [8].

In [6] (Homo sapiens, KB), `C[n+]1c2ccccc2cc2[n-]c3ccccc3c21` [CRYPTOLEPINE] gave an IC50 of 1.5 µM.

On to `Cn1c2c3ccccc3nc-2c(-c2ccccc2)c2ccccc21`, for which the half-inhibitory concentration (IC50) in experiment [1] amounted to 0.34 µM; in experiment [2] it was 5.5 µM; in [3], 0.23 µM; in [5] it was 1.5 µM; in [6] (Homo sapiens, KB) it was 0.75 µM; in experiment [7], 1.1 µM. Also, the IS in [4] worked out at 16.6; in experiment [8], 5.5.

For `CCc1c2nc3ccccc3c-2[nH]c2ccccc12`, the IC50 in experiment [1] amounted to 5.7 µM; in experiment [2] it was 21.5 µM; in [3] it was 2.8 µM; in experiment [5], 6.25 µM; in [6] (Homo sapiens, KB), 40 µM; in experiment [7], 30.9 µM. Further, the IS came out at 3.8 in experiment [4] and 0.7 in [8].

`Clc1c2nc3ccccc3c-2[nH]c2ccccc12`: the IC50 is 6.7 µM in [1]; 6.3 µM in [3]; 50 µM in [5]; 74.6 µM in [7]; 43.2 µM in [9]. The IS amounted to 6.4 in [4] and 1.7 in [8].

For the origin of these results see ChEMBL document CHEMBL1134377, “New synthesis of benzo-delta-carbolines, cryptolepines, and their salts: in vitro cytotoxic, antiplasmodial, and antitrypanosomal activities of delta-carbolines, benzo-delta-carbolines, and cryptolepines” (J Med Chem, 2001).
